Measured values collected from several papers.
Protocols differ between the studies behind these lines.
Target: Glycogen synthase kinase-3 beta (GSK3B, Homo sapiens, UniProt P49841)

Structure (SMILES) | test | conditions | quantity | value
CC#CC(=O)N1CCC[C@H]1c1nc(-c2ccc(C(=O)Nc3ccccn3)cc2)c2c(N)nccn12 | enzyme activity, inhibitor | 1 µM | inhibition | 0%
CN1CCN(C(=O)c2ccc(NC(=O)Nc3ccc(N(C)c4ccnc(Nc5ccc(CS(C)(=O)=O)cc5)n4)cc3)cc2)CC1 | binding | 1 µM | remaining binding | 95%
N#Cc1ccc(NC(=O)Nc2ccccc2)cc1 | cell-free assay, competition with immobilised ligand | 25 µM | remaining binding | 100%
C[C@H]1CC[C@H](n2c3cnccc3c3cnc(Nc4ccc5c(n4)CCN(C(=O)CO)C5)nc32)CC1 | cell-free assay | 1 µM | remaining signal | 72%
CCCCC(=O)Nc1ccc(-c2ccc3ncn(CCC)c(=O)c3c2)cn1 | binding, competition with immobilised ligand | 0.5 µM | remaining binding | 100%
COc1ccc2oc(-c3ccc4nc(N)oc4c3)c/c(=N\c3ccccc3NC(=O)CCN)c2c1 | binding | 1 µM | remaining binding | 106%
CC(=O)ON=C1C=CC(=C(C#N)c2ccccc2)C=C1 | enzyme activity, inhibitor, ADP detection | 2 µM | activity vs control | 88%
CC(C)S(=O)(=O)c1ccc2nccc(Nc3ccc4sc(C5CCCC5)nc4c3)c2c1 | enzyme activity, inhibitor | 1 µM | activity vs control | 113%
C1=C/COCc2cc(ccc2OCCN2CCCC2)Nc2nccc(n2)-c2cccc(c2)COC/1 | binding | 0.1 µM | remaining binding | 82%
C=CC(=O)N1CCC([C@@H]2CCNc3c(C(N)=O)c(-c4ccc(Oc5ccccc5)cc4)nn32)CC1 | enzyme activity, inhibitor | 1 µM | inhibition | 16%
Cc1cc(O)c(-c2ccc([C@@H](C)CN(C)C)cc2)c2c1[nH]c(=O)c1sccc12 | enzyme activity, inhibitor | 0.1 µM, lysate | inhibition | -0.958%
